Reference: ChEMBL document CHEMBL4229460, “Design and biological evaluation of novel hybrids of 1, 5-diarylpyrazole and Chrysin for selective COX-2 inhibition” (Bioorg Med Chem, 2018)

Legend:
[1] = molecular target: T1, Prostaglandin G/H synthase 2 (Homo sapiens, UniProt P35354); test: Inhibition of COX2 (unknown origin) using arachidonic acid as substrate pretreated for 10 mins followed by substrate addition and measured after 2 mins by ELISA
T1 sequence (P35354 whole entry): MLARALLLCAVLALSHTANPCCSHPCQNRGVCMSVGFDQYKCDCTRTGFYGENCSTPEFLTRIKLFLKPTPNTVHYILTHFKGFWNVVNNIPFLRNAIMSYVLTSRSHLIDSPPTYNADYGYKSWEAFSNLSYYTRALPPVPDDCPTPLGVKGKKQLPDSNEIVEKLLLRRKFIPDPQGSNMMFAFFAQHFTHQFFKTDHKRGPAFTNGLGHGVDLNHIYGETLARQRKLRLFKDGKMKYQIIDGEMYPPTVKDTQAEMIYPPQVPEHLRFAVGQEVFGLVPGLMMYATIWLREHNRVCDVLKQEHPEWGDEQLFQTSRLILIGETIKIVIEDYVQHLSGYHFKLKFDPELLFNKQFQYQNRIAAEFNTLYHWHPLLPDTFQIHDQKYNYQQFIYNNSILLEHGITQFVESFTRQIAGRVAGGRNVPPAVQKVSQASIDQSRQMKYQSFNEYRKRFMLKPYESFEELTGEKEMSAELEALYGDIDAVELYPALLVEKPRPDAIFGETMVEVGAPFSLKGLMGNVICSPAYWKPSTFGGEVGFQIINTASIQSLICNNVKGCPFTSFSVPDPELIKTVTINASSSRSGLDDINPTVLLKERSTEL

A549 = test: Antiproliferative activity against human A549 cells after 48 hrs by MTT assay; type: functional, cell-based; conditions: A549, 48 h
Summary of the method: (§1)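 Cells kept in DMEM with 10% FBS, penicillin/streptomycin, 37 °C, 5% CO₂. Seeded at 5 × 10⁴ cells/well and allowed to adhere 12 h. Exposed to 0, 0.1, 1, 10 and 100 μM (final) for 48 h. Viability read by MTT reduction at OD 570 nm with 630 nm reference. IC50 reported as mean ± SD of three independent experiments.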

B16-F10 = test: Antiproliferative activity against mouse B16F10 cells after 48 hrs by MTT assay; type: functional, cell-based; conditions: B16-F10, 48 h; summary of the method: as §1
Homo sapiens = species on record: Homo sapiens; test: Selectivity index, ratio of IC50 for COX1 (unknown origin) to ratio of IC50 for COX2 (unknown origin)
Summary of the method: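 Enzyme ELISA kit: COX-1 or COX-2 preincubated with compound at 0, 1, 10 or 100 μM for 10 min at 37 °C in 0.1 M Tris-HCl pH 8.0, 5 mM EDTA, 2 mM phenol, 1 μM heme. Started with 100 μM arachidonic acid for 2 min at 37 °C, stopped with 1 M HCl. PGH₂ reduced by stannous chloride; PGF2α read by enzyme immunoassay at 450 nm. Index taken as the ratio of the COX IC50 values.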

HeLa [2] = test: Antiproliferative activity against human HeLa cells after 48 hrs by MTT assay; type: functional, cell-based
[3] = molecular target: Prostaglandin G/H synthase 1 (Homo sapiens, UniProt P23219); test: Inhibition of COX1 (unknown origin) using arachidonic acid as substrate pretreated for 10 mins followed by substrate addition and measured after 2 mins by ELISA; type: ADME
HEK-293T = test: Cytotoxicity against human 293T cells after 48 hrs by MTT assay; type: cell-based
MCF7 = test: Antiproliferative activity against human MCF7 cells after 48 hrs by MTT assay; type: functional, cell-based; conditions: MCF7, 48 h
HeLa [4] = test: Disruption of mitochondrial membrane potential in human HeLa cells assessed as intact mitochondrial membrane at 10 uM after 12 hrs by JC1 staining based flow cytometry (reference value: 99.2%); type: functional
HeLa [5] = test: Disruption of mitochondrial membrane potential in human HeLa cells assessed as collapse of the mitochondrial membrane potential at 10 uM after 12 hrs by JC1 staining based flow cytometry (reference value: 0.768%); type: functional

Prostaglandin G/H synthase 1, sequence (P23219 whole entry): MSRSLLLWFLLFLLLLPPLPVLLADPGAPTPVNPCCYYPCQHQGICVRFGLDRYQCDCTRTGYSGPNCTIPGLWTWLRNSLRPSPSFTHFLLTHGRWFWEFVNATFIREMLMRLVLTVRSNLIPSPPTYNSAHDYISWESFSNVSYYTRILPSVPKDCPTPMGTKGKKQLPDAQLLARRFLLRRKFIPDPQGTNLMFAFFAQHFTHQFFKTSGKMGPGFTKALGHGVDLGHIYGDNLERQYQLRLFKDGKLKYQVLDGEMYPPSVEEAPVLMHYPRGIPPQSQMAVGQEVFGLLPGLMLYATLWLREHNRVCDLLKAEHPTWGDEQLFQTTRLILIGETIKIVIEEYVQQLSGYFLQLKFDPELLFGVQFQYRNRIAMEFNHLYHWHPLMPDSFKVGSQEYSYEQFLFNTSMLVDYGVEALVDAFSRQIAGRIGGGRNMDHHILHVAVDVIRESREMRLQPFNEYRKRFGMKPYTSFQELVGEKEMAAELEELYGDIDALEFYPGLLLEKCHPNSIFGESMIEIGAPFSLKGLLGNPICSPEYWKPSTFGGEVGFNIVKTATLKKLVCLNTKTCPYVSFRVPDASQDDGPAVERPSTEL

Row | SMILES | IC50 [1] | IC50 (A549) | IC50 (B16-F10) | Ratio IC50 (Homo sapiens) | IC50 (HeLa [2]) | IC50 [3] | IC50 (HEK-293T) | IC50 (MCF7) | Activity (HeLa [4]) | Activity (HeLa [5])
1 | Cc1ccc(-n2nc(COC(=O)COc3cc(O)c4c(=O)cc(-c5ccccc5)oc4c3)cc2-c2cccc(Cl)c2)cc1 | 4.8 µM | 8.17 µM | 3.85 µM | 10.3 | 25.5 µM | 49.6 µM | 161 µM | 22 µM |  | 
2 | O=C(COc1cc(O)c2c(=O)cc(-c3ccccc3)oc2c1)OCc1cc(-c2ccc(Br)cc2)n(-c2ccccc2)n1 | 2.12 µM | 3.58 µM | > 100 µM | 20.4 | 6.67 µM | 43.2 µM | 316 µM | 8.48 µM |  | 
3 | O=C(COc1cc(O)c2c(=O)cc(-c3ccccc3)oc2c1)OCc1cc(-c2ccc(F)cc2)n(-c2ccccc2)n1 | 2.54 µM | 12 µM | 6.24 µM | > 20 | > 100 µM | > 50 µM | 187 µM | 3.82 µM |  | 
4 | N#CC(C#N)=NNc1cccc(Cl)c1 [CARBONYL CYANIDE M-CHLOROPHENYLHYDRAZONE] |  |  |  |  |  |  |  |  | 59.5% | 40.5%
5 | O=C(COc1cc(O)c2c(=O)cc(-c3ccccc3)oc2c1)OCc1cc(-c2ccc(Cl)c(Cl)c2)n(-c2ccccc2)n1 | 6.83 µM | 5.52 µM | 6.44 µM | > 7 | 6.28 µM | > 50 µM | 233 µM | 3.29 µM |  | 
6 | Cc1cccc(-c2cc(COC(=O)COc3cc(O)c4c(=O)cc(-c5ccccc5)oc4c3)nn2-c2ccccc2)c1 | 1.36 µM | > 100 µM | 2.85 µM | 28.7 | 1.95 µM | 39.1 µM | 316 µM | 10.8 µM |  | 
